Legend:
[1] = target: T1, Sterol O-acyltransferase 1 (Rattus norvegicus, UniProt O70536); experiment: Concentration required to inhibit 50% activity of Acyl coenzyme A:cholesterol acyltransferase 1 in vitro using rat liver microsome.; type: microsomes
T1 sequence (O70536 whole entry): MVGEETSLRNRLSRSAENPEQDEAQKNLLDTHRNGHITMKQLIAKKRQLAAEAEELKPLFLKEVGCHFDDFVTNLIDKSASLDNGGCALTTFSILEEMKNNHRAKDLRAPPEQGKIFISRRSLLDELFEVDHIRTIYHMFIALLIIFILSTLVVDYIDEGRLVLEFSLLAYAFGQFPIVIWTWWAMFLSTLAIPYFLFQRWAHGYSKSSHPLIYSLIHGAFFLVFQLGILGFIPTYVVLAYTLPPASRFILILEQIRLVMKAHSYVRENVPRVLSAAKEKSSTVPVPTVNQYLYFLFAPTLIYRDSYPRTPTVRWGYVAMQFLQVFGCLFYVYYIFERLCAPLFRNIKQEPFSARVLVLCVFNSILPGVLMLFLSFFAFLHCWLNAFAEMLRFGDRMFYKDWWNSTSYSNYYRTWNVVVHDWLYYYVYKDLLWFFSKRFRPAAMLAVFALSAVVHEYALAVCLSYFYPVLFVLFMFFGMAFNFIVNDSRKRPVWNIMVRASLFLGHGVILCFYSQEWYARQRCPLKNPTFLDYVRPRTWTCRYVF
Outline: (§1)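 Rat liver microsomes; ACAT activity read as [14C]cholesteryl oleate formed from [14C]oleoyl-CoA (pmol/min/mg). Inhibitors added in 5 µL DMSO. Duplicate assays with at least four inhibitor concentrations bracketing the IC50; IC50 is the concentration giving 50% inhibition of ACAT activity. Average range of replicates ±17%.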

[2] = Acyl coenzyme A:cholesterol acyltransferase inhibition in cell culture measured in murine J774 macrophages.
[3] = Acyl coenzyme A:cholesterol acyltransferase inhibition in cell culture measured in murine IC-21 macrophages.
[4] = Acyl coenzyme A:cholesterol acyltransferase activity was determined in J774 macrophages by measuring the formation of labeled cholesteryl oleate (pmol/midmg) from [14C]oleoyl-CoA; type: functional
Outline: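 J774 cells grown in high-glucose DMEM with 10% FBS at 37 °C, 6% CO2, then harvested for microsome preparation. ACAT activity in these microsomes measured as in the hepatic assay, as [14C]cholesteryl oleate formed from [14C]oleoyl-CoA, with inhibitors in DMSO. IC50 taken as the concentration giving 50% inhibition.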

[5] = target: T1, Sterol O-acyltransferase 1; experiment: ACAT activity was determined in rat hepatic microsomes by measuring the formation of labeled cholesteryl oleate (pmol/midmg) from [14C]oleoyl-CoA; type: functional, Liver; outline: as §1
J774 = experiment: Concentration required to inhibit 50% activity of J774 macrophage cholesterol esterification; type: functional, cell-based; conditions: Mus musculus
Outline: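 Intact J774A.1 cells, seeded at 3 x 10^4 cells/cm2 and grown 36 h, then loaded 17 h with ac-LDL in 10% FBS-DMEM. Inhibitors in DMSO (1.0% final) for 4 h, with [14C]oleate–BSA for the last 2 h. Cholesteryl ester separated by TLC and counted (nmol/h/mg Lowry protein).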

Structure (SMILES) | IC50 ([1]; read-out: IC50) | IC50 [2] | also measured
CCCCCCCN(CCCCCSc1nc(-c2ccc(OC)cc2)c(-c2ccc(OC)cc2)[nH]1)C(=O)Nc1ccc(F)cc1F | 140 nM | 80 nM | 
CCOCCOCCN(CCCCCSc1nc(-c2ccccc2)c(-c2ccccc2)[nH]1)C(=O)Nc1ccc(F)cc1F | 50 nM | 4010 nM | 
CCCCCCCN(CCCCCSc1nc(-c2ccco2)c(-c2ccco2)[nH]1)C(=O)Nc1ccc(F)cc1F | 200 nM | 450 nM | 
CCCCCCCN(CCCCCSc1nc(C2CCCCC2)c(C2CCCCC2)[nH]1)C(=O)Nc1ccc(F)cc1F | 20 nM | 640 nM | 
CCCCCCCN(CCCCCSc1nc(-c2ccc(OC)cc2)c(-c2ccc(OC)cc2)[nH]1)C(=O)Oc1ccccc1 | 640 nM | 32 nM | 
CCCCCCCN(CCCCCSc1nc(-c2ccccc2OC)c(-c2ccccc2OC)[nH]1)C(=O)Nc1ccc(F)cc1F | 350 nM | 2070 nM | 
CCCCCCCN(CCCCCSc1nc(-c2ccc(N(C)C)cc2)c(-c2ccc(N(C)C)cc2)[nH]1)C(=O)Nc1ccc(F)cc1F | 50 nM | 80 nM | 
CC(C)NC(=O)N(CCN(C)CCSc1nc(-c2ccccc2)c(-c2ccccc2)[nH]1)CCN1CCOCC1 | 350 nM | 6280 nM | 
O=C(Nc1ccc(F)cc1F)N(CCCCCSc1nc(-c2ccccc2)c(-c2ccccc2)[nH]1)CCOCCO | 40 nM | 6740 nM | 
CCCCCCCN(CCCCCSc1nc(-c2ccc(O)cc2)c(-c2ccc(O)cc2)[nH]1)C(=O)Nc1ccc(F)cc1F | 2400 nM | 4750 nM | 
CCCCCCCN(CCN(C)CCSc1nc(-c2ccccc2)c(-c2ccccc2)[nH]1)C(=O)Nc1ccc(F)cc1F | 170 nM | 1470 nM | 
CCCCCCCN(CCCCCSc1nc(-c2ccc(N(C)C)cc2)c(-c2ccc(N(C)C)cc2)[nH]1)C(=O)CC1CCCCC1 | 50 nM | 16 nM | 
CCCCCCCN(CCCCCSc1nc(-c2ccccn2)c(-c2ccccn2)[nH]1)C(=O)Nc1ccc(F)cc1F | 1000 nM | 2250 nM | 
CCCCCCCN(CCCCCSc1nc(-c2ccc(OC)cc2)c(-c2ccc(OC)cc2)[nH]1)C(=O)NC(C)C | 160 nM | 4 nM | 
COCCOCCN(CCCCCSc1nc(-c2ccc(N(C)C)cc2)c(-c2ccc(N(C)C)cc2)[nH]1)C(=O)NC(C)C |  | 7510 nM | IC50 [1]: Not Active
CCOCCOCCN(CCCCCSc1nc(-c2ccc(SC)cc2)c(-c2ccc(SC)cc2)[nH]1)C(=O)NC(C)C | 280 nM | 40 nM | 
CCCCCCCN(CCCCCSc1nc(C(C)C)c(C(C)C)[nH]1)C(=O)Nc1ccc(F)cc1F | 20 nM | 640 nM | 
CCCCCCCN(CCCCCSc1nc2c([nH]1)-c1ccccc1OCOc1ccccc1-2)C(=O)Nc1ccc(F)cc1F | 30 nM | 840 nM | 
CCCCCCCN(CCCCCSc1nc(-c2ccc(N(C)C)cc2)c(-c2ccc(N(C)C)cc2)[nH]1)C(=O)Oc1ccccc1 | 120 nM | 60 nM | 
COCCOCCN(CCCCCSc1nc(-c2ccc(OC)cc2)c(-c2ccc(OC)cc2)[nH]1)C(=O)NC(C)C | 500 nM | 360 nM | 
CCCCCCCN(CCCCCSc1nc(-c2ccc(C)cc2)c(-c2ccc(C)cc2)[nH]1)C(=O)Nc1ccc(F)cc1F | 80 nM | 290 nM | 
CN(CCSc1nc(-c2ccccc2)c(-c2ccccc2)[nH]1)CCN(CCN1CCOCC1)C(=O)Nc1ccc(F)cc1F | 240 nM | 2740 nM | 
CCCCCCCN(CCOCCSc1nc(-c2ccccc2)c(-c2ccccc2)[nH]1)C(=O)Nc1ccc(F)cc1F | 80 nM | 3980 nM | 
CCCCCCCN(CCCCCSc1nc(-c2ccc(F)cc2)c(-c2ccc(F)cc2)[nH]1)C(=O)Nc1ccc(F)cc1F | 40 nM | 3500 nM | 
CCCCN(C)CCN(CCOCCSc1nc(-c2ccc(OC)cc2)c(-c2ccc(OC)cc2)[nH]1)C(=O)Nc1ccc(F)cc1F | 1500 nM |  | IC50 [3]: 630 nM
CCCCCCCN(CCCCCSc1nc(-c2ccc(OC)cc2)c(-c2ccc(OC)cc2)[nH]1)C(=O)CC1CCCCC1 | 11 nM | 29 nM | 

Structure (SMILES) | IC50 ([1]; read-out: IC50) | IC50 [2] | also measured
CC(C)NC(=O)N(CCCCCSc1nc(-c2ccccc2)c(-c2ccccc2)[nH]1)CCOCCO | 90 nM | 6840 nM | 
COc1ccc(-c2nc(SCCCCCN(CCCCCO)C(=O)NC(C)C)[nH]c2-c2ccc(OC)cc2)cc1 |  | 1000 nM | 
CCCCOCCN(CCCCCSc1nc(-c2ccccc2)c(-c2ccccc2)[nH]1)C(=O)Nc1ccc(F)cc1F | 70 nM | 1750 nM | 
CCN(CC)CCN(CCCCCSc1nc(-c2ccccc2)c(-c2ccccc2)[nH]1)C(=O)Nc1ccc(F)cc1F | 80 nM | 2180 nM | 
CCN(CC)CCN(CCCCCSc1nc(-c2ccccc2)c(-c2ccccc2)[nH]1)C(=O)NC(C)C | 660 nM | 580 nM | 
CCCCCCCN(CCOCCSc1nc(-c2ccccc2)c(-c2ccccc2)[nH]1)C(=O)NC(C)C | 190 nM | 990 nM | 
CCCCCCCN(CCCCCSc1nc(-c2ccc(C(F)(F)F)cc2)c(-c2ccc(C(F)(F)F)cc2)[nH]1)C(=O)Nc1ccc(F)cc1F | 39900 nM | 25000 nM | 
COc1ccc(-c2nc(SCCCCCN(CCOCCO)C(=O)Nc3ccc(F)cc3F)[nH]c2-c2ccc(OC)cc2)cc1 | 230 nM | 840 nM | 
COc1ccc(-c2nc(SCCCCCN(CCN3CCOCC3)C(=O)Nc3ccc(F)cc3F)[nH]c2-c2ccc(OC)cc2)cc1 | 270 nM | 1340 nM | 
CCCCCCCN(CCCCCSc1nc2c([nH]1)-c1ccccc1Oc1ccccc1-2)C(=O)Nc1ccc(F)cc1F | 60 nM | 1720 nM | 
CCCCCCCN(CCOCCSc1nc(-c2ccc(OC)cc2)c(-c2ccc(OC)cc2)[nH]1)C(=O)NC(C)C | 850 nM | 340 nM | 
CCCCCCCN(CCCCCSc1nc(-c2cccs2)c(-c2cccs2)[nH]1)C(=O)Nc1ccc(F)cc1F | 60 nM | 940 nM | 
CCCCCCCN(CCCCCSc1nc(-c2cccc(OC)c2)c(-c2cccc(OC)c2)[nH]1)C(=O)Nc1ccc(F)cc1F | 40 nM | 360 nM | 
CCCCCCCN(CCOCCSc1nc(-c2ccc(OC)cc2)c(-c2ccc(OC)cc2)[nH]1)C(=O)Nc1ccc(F)cc1F | 2300 nM | 500 nM | 
CCCCCCCN(CCCCCSc1nc(-c2ccc(N(C)C)cc2)c(-c2ccc(N(C)C)cc2)[nH]1)C(=O)NC(C)C | 80 nM | 3 nM | IC50 [4]: 0.6 nM; IC50 [5]: 80 nM; IC50 (J774): 4 nM
CCCCCCCN(CCCCCSc1nc(CCC)c(CCC)[nH]1)C(=O)Nc1ccc(F)cc1F | 60 nM | 2700 nM | 
CCCCCCCN(CCCCCSc1nc(-c2ccc(S(C)(=O)=O)cc2)c(-c2ccc(S(C)(=O)=O)cc2)[nH]1)C(=O)Nc1ccc(F)cc1F | > 50000 nM | 2020 nM | 
COCCOCCN(CCCCCSc1nc(-c2ccc(OC)cc2)c(-c2ccc(OC)cc2)[nH]1)C(=O)Nc1ccc(F)cc1F | 340 nM | 250 nM | 
CCCCOCCN(CCCCCSc1nc(-c2ccccc2)c(-c2ccccc2)[nH]1)C(=O)NC(C)C | 190 nM | 840 nM | 
CCOCCOCCN(CCCCCSc1nc(-c2ccccc2)c(-c2ccccc2)[nH]1)C(=O)NC(C)C | 30 nM | 3020 nM | 
CCCCCCCN(CCCCCSc1nc(-c2ccc(SC)cc2)c(-c2ccc(SC)cc2)[nH]1)C(=O)Nc1ccc(F)cc1F | 70 nM | 50 nM | 
COc1ccc(-c2nc(SCCCOCCN(CCOCCO)C(=O)NC(C)C)[nH]c2-c2ccc(OC)cc2)cc1 | 480 nM | 2420 nM | 
O=C(Nc1ccc(F)cc1F)N(CCCCCSc1nc(-c2ccccc2)c(-c2ccccc2)[nH]1)CCN1CCOCC1 | 70 nM | 880 nM | 
CCCCCCCN(CCN(C)CCSc1nc(-c2ccccc2)c(-c2ccccc2)[nH]1)C(=O)NC(C)C | 260 nM | 2400 nM | 
CCCCCCCN(CCCCCSc1nc(-c2ccccc2)c(-c2ccccc2)[nH]1)C(=O)Nc1ccc(F)cc1F [LECIMIBIDE] |  | 1000 nM | IC50 [4]: 25 nM; IC50 (J774): 1000 nM
